High-throughput results deposited in PubChem by several laboratories.
A1 inh – inhibitors of the anti-apoptotic protein A1, read as caspase activation; MEF A1-2A-BIM cells, Caspase-Glo 3/7 luminescence, 3 h; percent of clofoctol response, vehicle zero; 330,000 compounds, 0.066% hits; AID 2462; caspase activation, % (concentration not given with the values);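 active = over half of replicate activation scores above 10%, or exactly half above 10 with the replicate mean above 10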
UPR XBP1 act – activators of adaptive arm of unfolded protein response (XBP1) | CHO-XBP1 luciferase reporter, IRE1-XBP1 UPR activation, luminescence; percent of tunicamycin response, DMSO as zero | activation, % at 20 µM | 330,000 compounds, 0.33% hits;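 active = versus positive control, 20 µM dose yields 30% or more activation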
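incubation = overnight seeding at 37 °C, 6 h compound treatment at 37 °C | assay system = CHO-XBP1 cells stably carrying IRE1-XBP1-driven luciferase reporter | input = 1000 cells per well | detection = luciferase luminescence | dosing = single point, 20 µM final compound, 1% DMSO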
CHOP inhibitor – CHOP inhibition in unfolded protein response; CHO-K1 CHOP-promoter luciferase, tunicamycin-induced, 15-18 h; 220,000 compounds, 3.8% hits; inhibition, % at 10 µM;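 active = compounds that reduced the stress-induced luciferase reporter signal by more than about 70% of percent inhibition, limit read from the data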
UPR CHOP act – activators of apoptotic arm of unfolded protein response (CHOP) | AID 449763 | CHO-CHOP luciferase reporter, UPR activation, luminescence; percent of tunicamycin response over DMSO baseline | 330,000 compounds, 0.34% hits | activation, % at 10 µM;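 active = at 10 µM dose, activation of 40% or more, normalized to positive control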
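Assay system: CHO cells with stable CHOP pathway luciferase reporter; Buffer or medium: F12 plus 10% serum; Times: 16-18 h cell attachment, then 6 h compound exposure, 37 °C; Signal: luciferase luminescence; Read-out basis: percent activation relative to tunicamycin control; Control set: tunicamycin high control, DMSO low control.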
UPR XBP1 confirm – adaptive UPR (XBP1) activation, confirmed; shares compounds with UPR XBP1 act; CHO-XBP1 IRE1-XBP1 luciferase reporter, luminescence; activation, % at 20 µM; 1,000 compounds, 63% hits; AID 485299;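 active = reporter signal at least 30% of the positive control's activation in two or more of four replicate wells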
A number is an active result; . = inactive; / = not tested or not shown. The sample as a whole holds a higher share of hits than the screen did.

SMILES	A1 inh	UPR XBP1 act	CHOP inhibitor	UPR CHOP act	UPR XBP1 confirm
COc1ccc(OCc2nnc(SCC(=O)N3c4ccccc4Sc4ccc(Cl)cc43)o2)cc1	.	.	.	.	/
O=C(CSc1nnc(-c2cccs2)n1-c1ccccc1)c1ccc2c(c1)OCCO2	.	61	/	.	.
COc1ccc(CNC(=O)Cn2nc(C(F)(F)F)c(Br)c2C)cc1	.	.	/	.	/
Cc1cc(C)n(-c2nc(NCCCO)c3c4c(sc3n2)CCCC4)n1	.	41	.	.	.
Cn1c(N)c(C(=O)COC(=O)C2CCN(S(=O)(=O)c3cccs3)CC2)c(=O)n(C)c1=O	.	.	.	.	/
CCOC(=O)C1=C(O)/C(=C/c2cc(OC)c(OC)c(OC)c2)SC1=Nc1ccc(OC)cc1	.	36	.	.	.
S=C(Nc1cccc(Cl)c1)NC1CCCCC1	.	37	.	.	.
CCc1ccc(C(=O)NNC(=O)CCN2CCN(Cc3ccccc3)CC2)cc1	.	.	.	.	/
CCOC(=O)c1nnc(-c2ccc(C)cc2)nc1Sc1cccc(Cl)c1	.	48	.	.	46
Cc1nc2cccc(C)n2c(=O)c1Cl	.	38	.	.	.
Cc1ccc2c(c1)N(CC(=O)NCc1cccs1)C(=O)C(C)O2 (configuration not stated)	.	.	.	.	/
CCOC(=O)c1nnc(-c2ccccc2)nc1Sc1ccccc1Cl	.	38	.	.	68
CCOc1ccc(Cn2c3ccc(OC)cc3c3nc4ccccc4nc32)cc1OC	.	118	88	.	106
CN1CCN(C(=O)c2ccc3c(=O)n4c(nc3c2)CCCCC4)CC1	.	.	.	.	/
COC(=O)CC(NC(=O)Nc1ccc(C)cc1)c1cccc([N+](=O)[O-])c1 (configuration not stated)	.	.	.	.	/
FC(F)(F)COc1ccc(-c2nnc(SCc3ccccc3)o2)cn1	.	.	.	.	/
CNC(=S)NNC(=O)c1oc2nc(-c3ccccc3)cc(C)c2c1N	.	.	.	.	/
O=[N+]([O-])c1ccccc1NC(=S)N/N=C/c1ccc(O)c(O)c1	.	37	.	.	.
O=C(NCCCn1ccnc1)c1cc(C2CC2)on1	.	.	.	.	/
Cc1ccccc1OCc1nc(-c2ccc(NC(=O)c3ccc4c(c3)OCO4)cc2)no1	.	69	74	.	44
CC(C)(c1ccccc1)c1ccc(OCC(O)CNC2CCN(Cc3ccccc3)CC2)cc1 (configuration not stated)	.	53	.	.	.
COc1ccc(-c2c(C(C)=O)c(C)nc3sc4c(c23)NC(c2ccccc2)NC4=O)cc1 (configuration not stated)	.	60	.	.	.
COc1ccc(C(C(=O)NC2CCCC2)N(C(=O)c2snc(-c3ccc(F)cc3)c2N)c2cccc(F)c2)cc1 (configuration not stated)	.	37	.	.	.
COc1ccc(C(C(=O)NC2CCCC2)N(C(=O)c2snc(-c3ccc(F)cc3)c2N)c2ccccc2)cc1 (configuration not stated)	.	32	.	.	.
CCCOc1ccc(-c2csc3nc[nH]c(=O)c23)cc1	.	.	/	.	/
SMILES	A1 inh	UPR XBP1 act	CHOP inhibitor	UPR CHOP act	UPR XBP1 confirm
COc1ccc2cc3c(N)nn(C(=O)C4CCC(C(C)(C)C)CC4)c3nc2c1 (configuration not stated)	.	111	.	.	37
Nc1nc(NCC2CCCO2)nc(Nc2cccc(Cl)c2)c1[N+](=O)[O-] (configuration not stated)	.	36	.	.	.
COc1cccc(/C=N/NC(=O)CSc2cccc3cccnc23)c1	.	32	.	.	.
CCN1C(=O)CSC1=NC12CC3CC(CC(C3)C1)C2	.	.	.	.	/
COc1cccc(/C=N/Nc2ccc([N+](=O)[O-])cn2)c1O	.	65	/	.	64
O=C(Nc1ccc(N2CCCCCC2)cc1)c1ccccc1Cl	.	.	.	.	/
